# In ChEMBL document CHEMBL4028901, “Novel Antitubercular 6-Dialkylaminopyrimidine Carboxamides from Phenotypic Whole-Cell High Throughput Screening of a SoftFocus Library: Structure-Activity Relationship and Target Identification Studies” (J Med Chem, 2017):
# Assays:
# Mus musculus [1] = assay: AUC (0 to infinity) in C57/BL6 mouse at 20 mg/kg, po measured up to 24 hrs post dose by LC-MS/MS analysis; type: ADME, organism-based; parameters: dose 20 mg/kg, route oral, time infinity; details: in vivo
# Outline: (§1)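 Male mice, 3 per route, not fasted, free access to water. Oral dose given as aqueous suspension in 0.5% (w/v) hydroxypropyl methylcellulose with 0.4% (v/v) Tween 80. Blood drawn into heparinised tubes at 0.5, 1, 3, 5, 8, 12 and 24 h, kept below -15 °C, protein-precipitated with ice-cold acetonitrile. Quantified by LC-MS/MS against standards made in drug-free mouse blood.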
# Liver [2] = assay: Metabolic stability in human liver microsomes assessed as compound remaining at 0.1 uM after 30 mins by LC-MS/MS analysis; type: ADME, microsome; details: 0.5 h
# Outline: (§2)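 Compound at 0.1 μM incubated in duplicate with mouse, rat or pooled human liver microsomes (0.4 mg/mL) at 37 °C. Run with and without 1 mM NADPH, sampled at predetermined time points.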
# Liver [3] = assay: Drug metabolism in BALB mouse liver microsomes assessed as N-demethylation on LHS at 10 uM after 1 hr by LC-MS/MS analysis; type: ADME, microsome
# Outline: (§3)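 Incubation at 37 °C for 1 h with shaking in 100 mM phosphate buffer pH 7.4, 1 mg/ml microsomes, 5 mM MgCl2 and 1 mM NADPH. Ice-cold acetonitrile precipitation, filtration, then LC-MS/MS. Controls: unincubated sample, and samples lacking NADPH or lacking microsomes; propranolol 10 μM as positive control. Metabolites found by comparing T60 with T0 and no-NADPH chromatograms, with product ion spectra of [M+H]+ compared against parent and synthetic standards where available.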
# Mus musculus [4] = assay: Apparent elimination half life in C57/BL6 mouse at 20 mg/kg, po measured up to 24 hrs post dose by LC-MS/MS analysis; type: ADME, organism-based; details: in vivo; outline: as §1
# Liver [5] = assay: Metabolic stability in mouse liver microsomes assessed as compound remaining at 0.1 uM after 30 mins by LC-MS/MS analysis; type: ADME, microsome; details: 0.5 h; outline: as §2
# [6] = Lipophilicity, log P of the compound at 100 uM at pH 7.4 after 3 hrs by shake-flask method; type: physicochemical; details: buffer
# Outline: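 Shake-flask method run in triplicate. A 10 mM stock was spiked into a 1:1 mixture of phosphate buffer (pH 7.4) and n-octanol, then shaken at 1500 rpm on an orbital shaker for 3 h at room temperature.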
# [7] = test system: Mycobacterium tuberculosis; assay: Antibacterial activity against Mycobacterium tuberculosis H37RvMA grown in 7H9/ADC medium measured 7 to 14 days post inoculation by broth microdilution method; type: functional
# Mus musculus [8] = assay: Apparent elimination half life in C57/BL6 mouse at 5 mg/kg, iv measured up to 24 hrs post dose by LC-MS/MS analysis; type: ADME, organism-based; details: in vivo
# Outline: (§4)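 Male mice, 3 animals, not fasted, given an IV bolus in 10% DMSO, 50% propylene glycol/ethanol (4:1) and 40% polyethylene glycol or water. Blood sampled into heparinised tubes at 0.17, 0.5, 1, 3, 5, 8, 12 and 24 h, stored frozen, precipitated with ice-cold acetonitrile. Measured by LC-MS/MS with internal standards against blood-matrix calibration standards.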
# Plasma = assay: Fraction unbound in human plasma at 5 uM pre-incubated for 1 hr by ultra-centrifugation and LC-MS/MS method; type: ADME, cell-free
# Outline: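 Pooled human plasma spiked to 5 μM and pre-incubated 1 h at 37 °C. Duplicate aliquots ultracentrifuged 4 h at 37 °C; an unspun aliquot served as the total sample. Analyte measured by LC-MS/MS.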
# Vero = assay: Cytotoxicity against African green monkey Vero cells assessed as reduction in cell viability by MTT assay; type: cell-based; details: Chlorocebus sabaeus
# Outline: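 MTT assay in Vero cells, samples in triplicate on one occasion. Stocks at 20 mg/mL in DMSO, diluted in complete medium as 10-fold serial dilutions over 6 concentrations. Emetine used as reference. IC50 derived by non-linear dose-response curve fitting.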
# Liver [9] = assay: Drug metabolism in BALB mouse liver microsomes assessed as cleavage of amide bound on RHS at 10 uM after 1 hr by LC-MS/MS analysis; type: ADME, microsome; outline: as §3
# Mus musculus [10] = assay: Cmax in C57/BL6 mouse at 20 mg/kg, po measured up to 24 hrs post dose by LC-MS/MS analysis; type: ADME, organism-based; parameters: dose 20 mg/kg, route oral; details: in vivo; outline: as §1
# [11] = Kinetic solubility of the compound in fasted-state simulated intestinal fluid at 10 to 220 uM at pH 6.5 after 2 hrs by shake flask method; type: physicochemical; details: read-out: Kinetic_solubility
# Outline: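 Miniaturised shake flask. 10 mM DMSO stocks spiked 1:50 into duplicate FaSSIF (pH 6.5), 2% final DMSO. Shaken 2 h at 25 °C, filtered, analysed by HPLC-DAD against calibration standards (10–220 μM).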
# Mus musculus [12] = assay: Oral bioavailability in C57/BL6 mouse at 20 mg/kg measured up to 24 hrs post dose by LC-MS/MS analysis; type: ADME, organism-based; details: in vivo; outline: as §1
# [13] = Kinetic solubility of the compound in pH 7.4 solution at 10 to 220 uM after 2 hrs by shake flask method; type: physicochemical; details: buffer, pH 7.4, 2 h, 220 µM
# Mus musculus [14] = assay: Tmax in C57/BL6 mouse at 20 mg/kg, po measured up to 24 hrs post dose by LC-MS/MS analysis; type: ADME, organism-based; details: in vivo; outline: as §1
# [15] = test system: Mycobacterium tuberculosis; assay: Antibacterial activity against Mycobacterium tuberculosis H37RvMA grown in GAST/Fe medium measured 7 to 14 days post inoculation by broth microdilution method; type: functional
# Outline: (§5)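 H37RvMa grown to OD600 0.6–0.7, diluted 1:100 in GAST/Fe. Compounds two-fold serially diluted from a top concentration of 640 μM, in duplicate. Incubated at 37 °C with humidification.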
# Mus musculus [16] = assay: AUC (0 to infinity) in C57/BL6 mouse at 5 mg/kg, iv measured up to 24 hrs post dose by LC-MS/MS analysis; type: ADME, organism-based; parameters: dose 5 mg/kg, route intravenous, time infinity; details: in vivo; outline: as §4
# Mus musculus [17] = assay: Volume of distribution in C57/BL6 mouse at 5 mg/kg, iv measured up to 24 hrs post dose by LC-MS/MS analysis; type: ADME, organism-based; details: in vivo; outline: as §4
# Liver [18] = assay: Metabolic stability in rat liver microsomes assessed as compound remaining at 0.1 uM after 30 mins by LC-MS/MS analysis; type: ADME, microsome; details: 0.5 h; outline: as §2
# [19] = test system: Mycobacterium tuberculosis; assay: Antibacterial activity against cytochrome bd oxidase knockout GFP-fused Mycobacterium tuberculosis H37RvMA grown in GAST/Fe medium measured on day 7 and day 14 post inoculation by fluorescence plate reader assay; type: functional
# [20] = test system: Mycobacterium tuberculosis; assay: Antibacterial activity against cytochrome bd oxidase knockout GFP-fused Mycobacterium tuberculosis H37RvMA grown in 7H9/GLU/ADC medium measured on day 7 and day 14 post inoculation by fluorescence plate reader assay; type: functional; details: Mycobacterium tuberculosis, H37RvMA; read-out: MIC99
# [21] = test system: Mycobacterium tuberculosis; assay: Antibacterial activity against wild type Mycobacterium tuberculosis H37Rv grown in GAST/Fe medium measured on day 14 post inoculation by broth microdilution method; type: functional; details: 336 h; outline: as §5
# [22] = test system: Mycobacterium tuberculosis; assay: Antibacterial activity against Mycobacterium tuberculosis […] SAWC1125 grown in middlebrook 7H9 medium measured on day 7 and 14 by MABA assay; type: functional; details: 168 h
# Outline: (§6)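 Clinical M. tuberculosis strains tested by broth microdilution in 7H9 medium. On days 7 and 14, Alamar Blue added and plates reincubated 24 h at 37 °C. Colour read by eye (blue means no growth, pink means growth). MIC90 is the lowest concentration with no colour change.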
# [23] = test system: Mycobacterium tuberculosis; assay: Antibacterial activity against Mycobacterium tuberculosis […] SAWC3933 grown in middlebrook 7H9 medium measured on day 7 and 14 by MABA assay; type: functional; details: 168 h; outline: as §6
# [24] = test system: Mycobacterium tuberculosis; assay: Antibacterial activity against Mycobacterium tuberculosis […] SAWC3200 grown in middlebrook 7H9 medium measured on day 7 and 14 by MABA assay; type: functional; details: 168 h; outline: as §6
# [25] = test system: Mycobacterium tuberculosis; assay: Antibacterial activity against Mycobacterium tuberculosis […] SAWC3906 grown in middlebrook 7H9 medium measured on day 7 and 14 by MABA assay; type: functional; details: 168 h; outline: as §6
# [26] = test system: Mycobacterium tuberculosis; assay: Antibacterial activity against Mycobacterium tuberculosis H37Rv grown in middlebrook 7H9 medium measured on day 7 and 14 by MABA assay; type: functional; details: 168 h
# [27] = test system: Mycobacterium tuberculosis; assay: Antibacterial activity against Mycobacterium tuberculosis […] SAWC3388 grown in middlebrook 7H9 medium measured on day 7 and 14 by MABA assay; type: functional; details: 168 h; outline: as §6
# [28] = test system: Mycobacterium tuberculosis; assay: Antibacterial activity against Mycobacterium tuberculosis […] SAWC3385 grown in middlebrook 7H9 medium measured on day 7 and 14 by MABA assay; type: functional; details: 168 h; outline: as §6
structure (smiles),measurement,setting,value
CN(Cc1ccc(C(F)(F)F)cc1)c1cc(C(=O)Nc2ccccc2)ncn1,AUC,Mus musculus [1],1334 µM·min
same,Stability,Liver [2],55%
same,Drug metabolism,Liver [3],Metabolite_Detected
same,betat1/2(app),Mus musculus [4],8.7 h
same,Stability,Liver [5],60%
same,"logD at 3 h, 100 µM",[6],5
same,MIC99,[7],5 µM
same,betat1/2(app),Mus musculus [8],4.6 h
same,Fu,Plasma,0.11%
same,IC50,Vero,258 µM
same,Drug metabolism,Liver [9],Metabolite_Detected
same,Cmax,Mus musculus [10],2200 nM
same,solubility kinetic at 2 h,[11],5 µM
same,F,Mus musculus [12],28%
same,Kinetic_solubility,[13],< 5 µM
same,Tmax,Mus musculus [14],1 h
same,MIC99,[15],5 µM
same,AUC,Mus musculus [16],1224 µM·min
same,Vd,Mus musculus [17],4.3 L/kg
same,Stability,Liver [18],87%
CN(Cc1ccc(S(C)(=O)=O)cc1)c1cc(C(=O)Nc2ccccc2)ncn1,MIC99,[19],> 125 µM
same,MIC99,[20],> 125 µM
same,Kinetic_solubility,[13],10 µM
CN(Cc1ccc(F)cc1)c1cc(C(=O)Nc2nncs2)ncn1,AUC,Mus musculus [1],1022 µM·min
same,Stability,Liver [2],67%
same,Drug metabolism,Liver [3],Metabolite_Detected
same,betat1/2(app),Mus musculus [4],4.4 h
same,MIC99,[21],5 µM
same,MIC90,[22],< 0.08 µM
same,Stability,Liver [5],74%
same,"logD at 3 h, 100 µM",[6],2
same,MIC99,[7],12.5 µM
same,betat1/2(app),Mus musculus [8],5.1 h
same,Fu,Plasma,0.01%
same,MIC90,[23],0.625 µM
same,IC50,Vero,21.9 µM
same,MIC90,[24],< 0.08 µM
same,Drug metabolism,Liver [9],Metabolite_Detected
same,Cmax,Mus musculus [10],2580 nM
same,solubility kinetic at 2 h,[11],< 5 µM
same,F,Mus musculus [12],19%
same,Kinetic_solubility,[13],128 µM
same,Tmax,Mus musculus [14],1 h
same,MIC90,[25],< 0.08 µM
same,MIC90,[26],2.5 µM
same,MIC99,[15],4.7 µM
same,AUC,Mus musculus [16],1329 µM·min
same,MIC90,[27],0.15 µM
same,MIC90,[28],< 0.08 µM
same,Vd,Mus musculus [17],4.8 L/kg
same,Stability,Liver [18],65%
CN(Cc1ccc(C(F)(F)F)nc1)c1cc(C(=O)Nc2ccccc2)ncn1,AUC,Mus musculus [1],1999 µM·min
same,Stability,Liver [2],85%
same,betat1/2(app),Mus musculus [4],7.2 h
same,Stability,Liver [5],87%
same,"logD at 3 h, 100 µM",[6],3.7
same,MIC99,[7],37 µM
same,betat1/2(app),Mus musculus [8],0.7 h
same,Fu,Plasma,0.05%
same,IC50,Vero,258 µM
same,Cmax,Mus musculus [10],3400 nM
same,solubility kinetic at 2 h,[11],< 5 µM
same,F,Mus musculus [12],42%
same,Tmax,Mus musculus [14],4 h
same,MIC99,[15],10 µM
same,AUC,Mus musculus [16],1179 µM·min
same,Vd,Mus musculus [17],0.7 L/kg
same,Stability,Liver [18],72%
